Assay results reported in ChEMBL document CHEMBL1140150, “Identification of a nonbasic, nitrile-containing cathepsin K inhibitor (MK-1256) that is efficacious in a monkey model of osteoporosis” (J Med Chem, 2008).

Legend:
[1] = Inhibition of humanized rabbit cathepsin K Tyr61Asp and Val157Leu mutant; set-up: species or system Homo sapiens
Cathepsin K = molecular target: T1, Cathepsin K (Oryctolagus cuniculus, UniProt P43236); assay: Inhibition of rabbit cathepsin K
T1 sequence (P43236 whole entry): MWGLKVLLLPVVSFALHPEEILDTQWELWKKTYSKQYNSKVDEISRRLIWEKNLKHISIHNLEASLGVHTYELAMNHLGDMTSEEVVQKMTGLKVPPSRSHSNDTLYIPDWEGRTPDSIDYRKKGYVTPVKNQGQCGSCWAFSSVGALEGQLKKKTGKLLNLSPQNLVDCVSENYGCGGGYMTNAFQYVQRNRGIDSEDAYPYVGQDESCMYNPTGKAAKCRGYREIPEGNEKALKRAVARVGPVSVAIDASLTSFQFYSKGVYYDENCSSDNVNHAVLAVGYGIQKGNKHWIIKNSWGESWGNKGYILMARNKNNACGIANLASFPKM

[2] = Selectivity for rabbit cathepsin K over human cathepsin B
Outline: (§1)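 Counterscreens used human Cat B and Cat S. Selectivity is expressed against humanized rabbit Cat K.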

[3] = Selectivity for rabbit cathepsin K over human cathepsin S; outline: as §1
[4] = Inhibition of bone resorption in rabbit bone; format: functional, tissue-based, Oryctolagus cuniculus, Bone element
[5] = Bone resorption shift, ratio of IC50 for inhibition of bone resorption in rabbit bone to IC50 for rabbit cathepsin K; format: functional, Oryctolagus cuniculus
Outline: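 Bone resorption shift is the rabbit bone resorption IC50 divided by the rabbit Cat K IC50.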

[6] = Metabolic stability in po dosed rat bile assessed as drug recovery after 96 hrs; format: ADME, organism-based; details: read-out: Stability
Outline: (§2)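 Radiolabeled compound was given orally to bile-cannulated rats. Radioactivity was recovered from bile, urine and feces over 96 h and expressed as percent of dosed radioactivity.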

[7] = Metabolic stability in po dosed rat urine assessed as drug recovery after 96 hrs; format: ADME, organism-based; details: read-out: Stability; outline: as §2
[8] = Metabolic stability in po dosed rat feces assessed as drug recovery after 96 hrs; format: ADME, organism-based; details: faeces, read-out: Stability; outline: as §2
[9] = Metabolic stability in po dosed rat assessed as drug recovery after 96 hrs; format: ADME, organism-based; details: in vivo; outline: as §2
Rattus norvegicus [10] = assay: Metabolic stability in po dosed rat assessed as (1R,2R)-5,5-dichloro-N-(1-cyanocyclopropyl)-2-(4-(4-(methylsulfonyl)phenyl)-1H-pyrazol-3-yl)cyclohexanecarboxamide level after 96 hrs; format: ADME, organism-based; details: in vivo
[11] = Selectivity for rabbit cathepsin K over human cathepsin C
[12] = Selectivity for rabbit cathepsin K over human cathepsin H
[13] = Selectivity for rabbit cathepsin K over human cathepsin Z
[14] = Selectivity for rabbit cathepsin K over human cathepsin V
[15] = Selectivity for rabbit cathepsin K over human cathepsin F
[16] = Inhibition of bone resorption in rhesus monkey bone; format: functional, tissue-based, Macaca mulatta, Bone element
Rhesus monkey [17] = assay: Inhibition of bone resorption in ovariectomized monkey model of osteoporosis assessed as reduction of urinary-N-telopeptide fragment level at 1 mg/kg, po qd for 1 week; format: functional, Macaca mulatta, Urine; set-up: scale not given: the % may be the effect or the level left
Outline: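 Adult ovariectomized rhesus monkeys given drug or vehicle orally once daily at 1 mpk for 1 week. Bone resorption was followed by urinary N-telopeptide (NTx) normalized to creatinine (nM/mM), and the value is the mean reduction versus vehicle-treated animals.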

[18] = Cmax in ovariectomized monkey model of osteoporosis at 1 mg/kg, po qd for 1 week; format: ADME, organism-based, Macaca mulatta; set-up: dose 1 mg/kg, route oral; details: female, rhesus monkey, in vivo
Outline: (§3)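 Adult ovariectomized rhesus monkeys dosed orally once daily at 1 mpk for 1 week, dosing volume 1 mL/kg, fasted overnight before morning dosing. Plasma drug levels were taken on the final day of dosing and analyzed by LC-MS after protein precipitation with 1.5 volumes acetonitrile and centrifugation.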

[19] = Tmax in ovariectomized monkey model of osteoporosis at 1 mg/kg, po qd for 1 week; format: ADME, organism-based, Macaca mulatta; set-up: dose 1 mg/kg, route oral; details: female, rhesus monkey, in vivo; outline: as §3
[20] = Drug level in ovariectomized monkey model of osteoporosis at 1 mg/kg, po qd for 1 week measured after 24 hrs of last dose; format: ADME, organism-based, Macaca mulatta; set-up: dose 1 mg/kg, route oral; details: female, rhesus monkey, in vivo, read-out: Drug uptake; outline: as §3
[21] = AUC in ovariectomized monkey model of osteoporosis at 1 mg/kg, po qd for 1 week; format: ADME, organism-based, Macaca mulatta; set-up: dose 1 mg/kg, route oral; details: female, rhesus monkey, in vivo; outline: as §3
Homo sapiens = species: Homo sapiens; assay: Inhibition of humanized rabbit cathepsin K Tyr61Asp and Val157Leu mutant in presence of 0.2 uM citrate buffer at 0.12 uM
Outline: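 Reversibility test: a 1:1 mixture of humanized rabbit Cat K and inhibitor (0.12 µM) was preincubated 15 min, then diluted 500-fold into substrate-containing buffer (0.2 µM citrate). Recovery of enzyme activity was followed over time against a control incubation, giving a recovery half-time.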

[22] = Oral bioavailability in rat at 10 mL/kg; format: ADME, organism-based; details: in vivo
Outline: (§4)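 Oral suspensions were given to overnight-fasted animals in the morning, at 10 mL/kg in rats, 5 mL/kg in dogs and 1 mL/kg in monkeys. Intravenous dosing was 1 mL/kg in all species. Plasma was sampled at intervals and analyzed by LC-MS after protein precipitation with 1.5 volumes acetonitrile and centrifugation.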

[23] = Clearance in rat at 10 mL/kg, po; format: ADME, organism-based; details: in vivo; outline: as §4
[24] = Half life in rat at 10 mL/kg, po; format: ADME, organism-based; details: in vivo; outline: as §4
Rattus norvegicus [25] = assay: Volume of distribution in rat at 10 mL/kg, po; format: ADME, organism-based; details: in vivo; outline: as §4
[26] = Oral bioavailability in dog at 5 mL/kg; format: ADME, organism-based, Canis lupus familiaris; details: in vivo; outline: as §4
[27] = Clearance in dog at 5 mL/kg, po; format: ADME, organism-based, Canis lupus familiaris; details: in vivo; outline: as §4
[28] = Half life in dog at 5 mL/kg, po; format: ADME, organism-based, Canis lupus familiaris; details: in vivo; outline: as §4
Canis familiaris = assay: Volume of distribution in dog at 5 mL/kg, po; format: ADME, organism-based, Canis lupus familiaris; details: in vivo; outline: as §4
[29] = Oral bioavailability in rhesus monkey at 1 mL/kg; format: ADME, organism-based, Macaca mulatta; details: in vivo; outline: as §4
[30] = Clearance in rhesus monkey at 1 mL/kg, po; format: ADME, organism-based, Macaca mulatta; details: in vivo; outline: as §4
[31] = Half life in rhesus monkey at 1 mL/kg, po; format: ADME, organism-based, Macaca mulatta; details: in vivo; outline: as §4
Rhesus monkey [32] = assay: Volume of distribution in rhesus monkey at 1 mL/kg, po; format: ADME, organism-based, Macaca mulatta; details: in vivo; outline: as §4
Rhesus monkey [33] = assay: Inhibition of bone resorption in ovariectomized monkey model of osteoporosis assessed as reduction of urinary-N-telopeptide fragment level at 1 mg/kg administered once daily; set-up: scale not given: the % may be the effect or the level left
[34] = Protein binding in rat plasma by ultracentrifugation; format: ADME, cell-free; details: read-out: PPB (converted)
[35] = Protein binding in rabbit plasma by ultracentrifugation; format: ADME, cell-free, Oryctolagus cuniculus; details: read-out: PPB (converted)
[36] = Protein binding in human plasma by ultracentrifugation; format: ADME, cell-free; details: read-out: PPB (converted)

IC50 [1] | IC50 (Cathepsin K) | Selectivity ratio [2] | Selectivity ratio [3] | IC50 [4] | Selectivity ratio [11] | Selectivity ratio [12] | Selectivity ratio [13] | Selectivity ratio [14] | Selectivity ratio [15] | bioavailability [22] | CL/F [23] | half-life [24] | Vdss (Rattus norvegicus [25]) | bioavailability [26] | CL/F [27] | half-life [28] | Vdss (Canis familiaris) | Compound | Ratio IC50 [5] | also measured
1.8 nM | 18.6 nM | 2900 | 2300 | 120 nM | – | – | – | – | – | – | – | – | – | – | – | – | – | CS(=O)(=O)c1ccc(-c2c[nH]nc2[C@@H]2CCC(F)(F)C[C@H]2C(=O)NC2(C#N)CC2)cc1 | 7 | –
0.81 nM | 4.5 nM | 4400 | 1200 | 35 nM | – | – | – | – | – | – | – | – | – | – | – | – | – | Cn1cc(-c2ccc(S(C)(=O)=O)cc2)c([C@@H]2CCC(F)(F)C[C@H]2C(=O)NC2(C#N)CC2)n1 | 8 | –
0.37 nM | 0.41 nM | 9500 | 490 | 41 nM | – | – | – | – | – | – | – | – | – | – | – | – | – | CSc1ccc(-c2cn(C)nc2[C@@H]2CCC(F)(F)C[C@H]2C(=O)NCC#N)cc1 (racemic) | 100 | –
0.62 nM | 6.1 nM | > 16000 | 4300 | 50 nM | 6000 | > 140000 | 1700 | 1100 | 110 | 105% | 7.8 mL/min/kg | 4.4 h | 2.8 L/kg | 60% | 1.4 mL/min/kg | 34 h | 2.1 L/kg | CS(=O)(=O)c1ccc(-c2cn(CC(F)(F)F)nc2[C@@H]2CCC(Cl)(Cl)C[C@H]2C(=O)NC2(C#N)CC2)cc1 | 8 | dose excreted at 96 h [6]: 16%; dose excreted at 96 h [7]: 18%; dose excreted at 96 h [8]: 58%; dose excreted at 96 h [9]: 92%; Activity (Rattus norvegicus [10]): 0.1%; IC50 [16]: 2 nM; Activity (Rhesus monkey [17]): 72%; Cmax [18]: 400 nM; Tmax [19]: 4 h; concentration at 24 h [20]: 80 nM; AUC at 168 h [21]: 4.2 µM·h; inhibition (Homo sapiens): > 99%; bioavailability [29]: 104%; CL/F [30]: 5 mL/min/kg; half-life [31]: 13 h; Vdss (Rhesus monkey [32]): 3.4 L/kg; Activity (Rhesus monkey [33]): 76%
0.28 nM | – | > 36000 | 940 | 16 nM | – | – | – | – | – | – | – | – | – | – | – | – | – | CSc1ccc(-c2ccccc2[C@@H]2CCC(F)(F)C[C@H]2C(=O)NCC#N)cc1 | 53 | fraction unbound [34]: 0.15; fraction unbound [35]: 0.15; fraction unbound [36]: 0.15
0.69 nM | 9.3 nM | > 14000 | 7100 | 51 nM | 6000 | > 140000 | 1700 | 1100 | 110 | 25% | 14 mL/min/kg | 4.4 h | 3.2 L/kg | 31% | 1.8 mL/min/kg | 7.8 h | 1.2 L/kg | CS(=O)(=O)c1ccc(-c2cn(CC(F)(F)F)nc2[C@@H]2CCC(F)(F)C[C@H]2C(=O)NC2(C#N)CC2)cc1 | 6 | –
